Reference: ChEMBL document CHEMBL1134785, “Synthesis and biological evaluation of prostaglandin-F alkylphosphinic acid derivatives as bone anabolic agents for the treatment of osteoporosis” (J Med Chem, 2001)

Key:
Rattus norvegicus [1] = test: Endosteal mineralizing surface Histomorphometrically after a dose of 10 ug/kg in tibial diaphysis; format: functional
Summary of the method: (§1)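 Six-month-old rats, bilaterally ovariectomized, 6-8 per group, on natural chow. After 60 days they received once-daily subcutaneous dosing for 60 days at 0.01–3.0 mg/kg. Vehicle was acetate-buffered saline with methylcellulose and polyoxyethylenesorbitan monooleate. Labels were xylenol orange 90 mg/kg before treatment and calcein 10 mg/kg 14 and 4 days before sacrifice. Tibial histomorphometry was read under fluorescent light, with ANOVA/LSD versus vehicle.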

Rattus norvegicus [2] = test: Directly measured thickness(um) using micro Computed Tomography(CT) after a dose of 300 ug/kg in Vertebral Bone; format: functional
Summary of the method: (§2)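 Micro-CT of the fifth lumbar vertebra, measuring cancellous bone volume and architecture. Rats were 6 months old, OVX 60 days before treatment, then dosed daily for 60 days. Test-agent doses were 10–3000 µg/kg, given as a once-daily subcutaneous injection; 6 mg/kg/day was given to the positive-control group. Groups were compared with vehicle by ANOVA plus LSD test.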

Rattus norvegicus [3] = test: Mineral apposition rate ([…])bone measured Histomorphometrically after a dose of 1000 ug/kg in proximal tibial metaphysis; format: functional
Summary of the method: (§3)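 Ovariectomized six-month-old rats, 6-8 per group, were dosed subcutaneously once daily at 0.01–3.0 mg/kg for 60 days, starting 60 days after surgery. Vehicle was acetate-buffered saline, methylcellulose and polyoxyethylenesorbitan monooleate. Labels were xylenol orange 90 mg/kg pretreatment and calcein 10 mg/kg at 14 and 4 days before necropsy. Histomorphometry covered the proximal tibial metaphysis, 1–4 mm distal to the growth plate–metaphyseal junction. ANOVA/LSD versus vehicle.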

Rattus norvegicus [4] = test: Bone Volume /Tissue Volume (%)measured using micro Computed Tomography(CT) after a dose of 100 ug/kg in Vertebral Bone; format: functional; conditions: at 100 µg/kg
Rattus norvegicus [5] = test: Trabecular thickness […] measured Histomorphometrically after a dose of 10 ug/kg in proximal tibial metaphysis; format: functional, Trabecula
Summary of the method: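 Six-month-old rats were ovariectomized, and 60 days later daily subcutaneous dosing began for 60 days, with vehicle of acetate-buffered saline, methylcellulose and polysorbate. Xylenol orange (90 mg/kg) labelled bone pre-treatment and calcein (10 mg/kg) 14 and 4 days pre-sacrifice. Histomorphometry covered the proximal tibial metaphysis 1-4 mm distal to the growth plate-metaphyseal junction. Groups were 6-8 rats, compared by ANOVA/LSD vs vehicle.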

Rattus norvegicus [6] = test: Periosteal mineralizing surface (%) measured Histomorphometrically after a dose of 3000 ug/kg in tibial diaphysis; format: functional
Summary of the method: (§4)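 Rats on natural chow (1.46% Ca) were bilaterally ovariectomized at 6 months and left untreated for 60 days. They then received once-daily subcutaneous doses for 60 days, with vehicle of acetate-buffered saline, methylcellulose and polysorbate. Xylenol orange (90 mg/kg) was given before treatment and calcein (10 mg/kg) 14 and 4 days before sacrifice. Tibiae were analysed by fluorescent histomorphometry, 6-8 rats/group, ANOVA/LSD vs vehicle.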

Rattus norvegicus [7] = test: Periosteal mineralizing surface (%) measured Histomorphometrically after a dose of 1000 ug/kg in tibial diaphysis; format: functional; summary of the method: as §4
Rattus norvegicus [8] = test: Mineral apposition rate ([…])bone measured Histomorphometrically after a dose of 3000 ug/kg in tibial diaphysis; format: functional; summary of the method: as §1
Rattus norvegicus [9] = test: Endosteal eroded surface(%) measured Histomorphometrically after a dose of 3000 ug/kg in tibial diaphysis; format: functional
Summary of the method: (§5)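 Tibial histomorphometry in 6-month-old rats, OVX 60 days before treatment, then daily injection for 60 days. Vehicle was acetate-buffered saline with methylcellulose and polyoxyethylenesorbitan monooleate. Rats received xylenol orange 90 mg/kg before treatment and calcein 10 mg/kg at 14 and 4 days pre-sacrifice. Rats were killed by cardiac puncture under ketamine/xylazine. Groups were compared with vehicle by ANOVA plus LSD test.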

Rattus norvegicus [10] = test: Bone formation rate/bone volume (%/year) bone measured histomorphometrically after a dose of 100 ug/kg in proximal tibial metaphysis; format: functional; conditions: at 100 µg/kg
Rattus norvegicus [11] = test: Derived trabecular thickness (um) measured using micro Computed Tomography(CT) after a dose of 100 ug/kg in Vertebral Bone; format: functional, Trabecula; summary of the method: as §2
Rattus norvegicus [12] = test: Endosteal mineralizing surface Histomorphometrically after a dose of 1000 ug/kg in tibial diaphysis; format: functional; summary of the method: as §1
Rattus norvegicus [13] = test: Bone formation rate/tissue volume (%/year) bone measured histomorphometrically after a dose of 30 ug/kg in proximal tibial metaphysis; format: functional; conditions: at 30 µg/kg
Rattus norvegicus [14] = test: Bone formation rate/bone volume (%/year)bone measured Histomorphometrically after a dose of 300 ug/kg in proximal tibial metaphysis; format: functional; conditions: at 300 µg/kg
[15] = molecular target: Prostaglandin E2 receptor EP4 subtype (Homo sapiens, UniProt P35408); test: In vitro binding at EP4 human prostaglandin receptor using [3H]PGE-2 as radioligand
Chain of Prostaglandin E2 receptor EP4 subtype (P35408 whole entry): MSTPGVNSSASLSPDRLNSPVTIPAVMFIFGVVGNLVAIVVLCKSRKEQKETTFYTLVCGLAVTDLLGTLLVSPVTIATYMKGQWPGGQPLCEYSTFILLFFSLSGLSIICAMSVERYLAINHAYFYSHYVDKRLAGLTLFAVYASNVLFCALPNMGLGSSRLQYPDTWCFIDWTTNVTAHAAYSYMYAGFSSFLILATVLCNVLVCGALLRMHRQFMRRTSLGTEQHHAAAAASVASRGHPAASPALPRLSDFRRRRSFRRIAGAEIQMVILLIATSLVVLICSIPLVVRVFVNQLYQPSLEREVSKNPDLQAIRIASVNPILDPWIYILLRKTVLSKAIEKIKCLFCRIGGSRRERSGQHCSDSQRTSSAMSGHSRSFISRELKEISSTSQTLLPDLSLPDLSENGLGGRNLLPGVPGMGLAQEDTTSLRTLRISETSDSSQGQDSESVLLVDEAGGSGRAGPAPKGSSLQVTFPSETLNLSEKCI
Summary of the method: (§6)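 Receptors stably expressed in CHO cells, collected 4-5 days after seeding. Membranes made by lysis (Tris, EDTA, protease inhibitors) and 100000g pellet, then resuspended at 1 mg protein/mL in TME. Radioligands at 5 nM: [3H]PGE2 for EP2/EP3/EP4, [3H]Iloprost for IP, [3H]SQ-29548 for TP. Competition binding with filtration and counting.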

Rattus norvegicus [16] = test: Mineral apposition rate ([…])bone measured Histomorphometrically after a dose of 3000 ug/kg in proximal tibial metaphysis; format: functional; summary of the method: as §3
Rattus norvegicus [17] = test: Mineralizing surface/bone surface(%) measured Histomorphometrically after a dose of 300 ug/kg in proximal tibial metaphysis; format: functional; summary of the method: as §3
Rattus norvegicus [18] = test: Endosteal eroded surface(%) measured Histomorphometrically after a dose of 10 ug/kg in tibial diaphysis; format: functional; summary of the method: as §5
Rattus norvegicus [19] = test: Periosteal mineral apposition rate ([…]) measured Histomorphometrically after a dose of 100 ug/kg in tibial diaphysis; format: functional; summary of the method: as §1
Rattus norvegicus [20] = test: Mineralizing surface/bone surface(%) measured Histomorphometrically after a dose of 100 ug/kg in proximal tibial metaphysis; format: functional; summary of the method: as §3
Thromboxane A2 receptor = molecular target: T1, Thromboxane A2 receptor (Homo sapiens, UniProt P21731); test: In vitro binding at TP human prostaglandin receptor using [3H]SQ-29,548 as radioligand; summary of the method: as §6
T1 sequence (P21731 whole entry): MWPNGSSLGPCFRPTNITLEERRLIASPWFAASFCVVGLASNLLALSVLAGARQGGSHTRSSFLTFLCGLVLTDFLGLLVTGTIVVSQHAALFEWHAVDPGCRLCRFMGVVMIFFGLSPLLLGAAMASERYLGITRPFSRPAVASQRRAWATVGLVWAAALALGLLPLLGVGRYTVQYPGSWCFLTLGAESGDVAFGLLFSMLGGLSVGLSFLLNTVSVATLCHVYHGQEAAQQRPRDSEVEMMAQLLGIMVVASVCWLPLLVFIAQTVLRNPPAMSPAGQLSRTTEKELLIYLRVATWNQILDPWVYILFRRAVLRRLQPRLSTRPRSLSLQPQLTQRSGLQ

Rattus norvegicus [21] = test: Derived trabecular no […]measured using micro Computed Tomography(CT) after a dose of 10 ug/kg in Vertebral Bone; format: functional, Trabecula; summary of the method: as §2
Rattus norvegicus [22] = test: Mineral apposition rate ([…])bone measured Histomorphometrically after a dose of 100 ug/kg in tibial diaphysis; format: functional; summary of the method: as §1
Rattus norvegicus [23] = test: Directly measured thickness(um) using micro Computed Tomography(CT) after a dose of 3000 ug/kg in Vertebral Bone; format: functional; summary of the method: as §2

## CP(=O)(O)CCC/C=C\C[C@@H]1[C@@H](/C=C/[C@@H](O)COc2ccccc2)[C@H](O)C[C@@H]1O
Rattus norvegicus [1]
  Endosteal mineralizing surface: 46.62%
Rattus norvegicus [2]
  Directly measured thickness: 127 µm
Rattus norvegicus [3]
  Mineral apposition rate: 1.06 µm/day
Rattus norvegicus [4]
  Activity: 38.04%
Rattus norvegicus [5]
  Trabecular thickness: 35.7 µm
Rattus norvegicus [6]
  Periosteal mineralizing surface: 11.109%
Rattus norvegicus [7]
  Periosteal mineralizing surface: 10.35%
Rattus norvegicus [8]
  Mineral apposition rate: 1.03 µm/day
Rattus norvegicus [9]
  Endosteal eroded surface: 2.2%
Rattus norvegicus [10]
  Activity: 320.16%
Rattus norvegicus [11]
  Derived trabecular thickness: 78.7 µm
Rattus norvegicus [12]
  Endosteal mineralizing surface: 35.29%
Rattus norvegicus [13]
  Activity: 17.55%
Rattus norvegicus [14]
  Activity: 322.61%
[15]
  IC50: > 10 µM
Rattus norvegicus [16]
  Mineral apposition rate: 0.94 µm/day
Rattus norvegicus [17]
  Activity: 23.57%
Rattus norvegicus [18]
  Endosteal eroded surface: 11.83%
Rattus norvegicus [19]
  Periosteal mineral apposition rate: 0.38 µm day-1
Rattus norvegicus [20]
  Activity: 27.11%
Thromboxane A2 receptor
  IC50: > 10 µM
Rattus norvegicus [21]
  Derived trabecular number: 4.26 mm-1
Rattus norvegicus [22]
  Mineral apposition rate: 0.42 µm/day
Rattus norvegicus [23]
  Directly measured thickness: 134 µm
